{"source": "ChEMBL document CHEMBL2434878", "about": "“Synthesis and antimycobacterial activity of analogues of the bioactive natural products sampangine and cleistopholine” (Eur J Med Chem, 2013)", "data": [{"tested_on": "Mycobacterium tuberculosis", "assay": "Antimicrobial activity against Mycobacterium tuberculosis H37Rv ATCC 27294 expressing luciferase reporter gene infected in mouse J774 macrophages assessed as intracellular growth inhibition at 1 uM after 4 days by luminometry relative to untreated control", "assay_type": "functional", "conditions": "H37Rv ATCC 27294, J774, 96 h, read-out: GI", "outline": "(§1)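 J774.A1 murine macrophages were seeded at 40,000 cells/well, recovered overnight and infected with luminescent H37Rv. From 24 h post-infection, cells were treated for 4 days in DMEM with penicillin and fungizone, without gentamicin. Growth was read by luminescence after 1% n-decanal and expressed as percent inhibition versus untreated, in triplicate. Macrophage viability was checked by trypan blue.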", "units": {"inhibition of growth at 1 µM": "%"}, "values": [{"smiles": "Cc1ccc(-c2cc3c4c(nccc4n2)-c2ccccc2C3=O)cc1", "inhibition of growth at 1 µM": 34.6}, {"smiles": "CN(C)/C=C/c1nc(-c2ccc(F)cc2)cc2c1C(=O)c1ccccc1C2=O", "inhibition of growth at 1 µM": 27.3}, {"smiles": "CN(C)/C=C/c1nc(-c2ccc(Cl)cc2)cc2c1C(=O)c1ccccc1C2=O", "inhibition of growth at 1 µM": 35.6}]}, {"tested_on": "Mycobacterium tuberculosis", "assay": "Antimicrobial activity against Mycobacterium tuberculosis H37Rv ATCC 27294 expressing luciferase reporter gene assessed as growth inhibition at 0.1 uM after 6 days by luminometry relative to control", "assay_type": "functional", "conditions": "H37Rv ATCC 27294, 144 h, read-out: GI", "outline": "(§2)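 Single-concentration screen of the luminescent H37Rv reporter strain in 7H9-10% FCS, inoculated at 50,000 RLU/ml, 6 days at 37 °C. Luminescence was read after n-decanal addition. Percent inhibition is versus the untreated culture, as the mean of triplicate cultures.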", "units": {"inhibition of growth at 0.1 µM": "%"}, "values": [{"smiles": "Cc1ccc(-c2cc3c4c(nccc4n2)-c2ccccc2C3=O)cc1", "inhibition of growth at 0.1 µM": 73}, {"smiles": "CN(C)/C=C/c1nc(-c2ccc(F)cc2)cc2c1C(=O)c1ccccc1C2=O", "inhibition of growth at 0.1 µM": 35}, {"smiles": "CN(C)/C=C/c1nc(-c2ccc(Cl)cc2)cc2c1C(=O)c1ccccc1C2=O", "inhibition of growth at 0.1 µM": 34}]}, {"tested_on": "Mycobacterium tuberculosis", "assay": "Antimicrobial activity against Mycobacterium tuberculosis H37Rv ATCC 27294 expressing luciferase reporter gene assessed as growth inhibition at 1 uM after 6 days by luminometry relative to control", "assay_type": "functional", "conditions": "H37Rv ATCC 27294, 144 h, read-out: GI", "outline": "as §2", "units": {"inhibition of growth at 1 µM": "%"}, "values": [{"smiles": "Cc1ccc(-c2cc3c4c(nccc4n2)-c2ccccc2C3=O)cc1", "inhibition of growth at 1 µM": 100}, {"smiles": "CN(C)/C=C/c1nc(-c2ccc(F)cc2)cc2c1C(=O)c1ccccc1C2=O", "inhibition of growth at 1 µM": 92}, {"smiles": "CN(C)/C=C/c1nc(-c2ccc(Cl)cc2)cc2c1C(=O)c1ccccc1C2=O", "inhibition of growth at 1 µM": 91}]}, {"tested_on": "Mycobacterium tuberculosis", "assay": "Antimicrobial activity against Mycobacterium tuberculosis H37Rv ATCC 27294 expressing luciferase reporter gene assessed as reduction in bacterial count after 6 days by luminometry", "assay_type": "functional", "conditions": "H37Rv ATCC 27294, 144 h", "outline": "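MIC by serial dilution in the 6-day luminescent H37Rv assay (7H9-10% FCS, 50,000 RLU/ml inoculum, triplicate wells, n-decanal read-out). MIC is the concentration giving at least one log10 reduction in signal versus the untreated control.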", "units": {"MIC90": "µM"}, "values": [{"smiles": "Cc1ccc(-c2cc3c4c(nccc4n2)-c2ccccc2C3=O)cc1", "MIC90": 1.31}, {"smiles": "CN(C)/C=C/c1nc(-c2ccc(F)cc2)cc2c1C(=O)c1ccccc1C2=O", "MIC90": 0.88}, {"smiles": "CN(C)/C=C/c1nc(-c2ccc(Cl)cc2)cc2c1C(=O)c1ccccc1C2=O", "MIC90": 1.1}]}, {"tested_on": "Mycobacterium avium subsp. paratuberculosis", "assay": "Antimicrobial activity against Mycobacterium avium subsp. paratuberculosis ATCC 15769 expressing luciferase reporter gene assessed as growth inhibition after 6 days by luminometry", "assay_type": "functional", "conditions": "ATCC 15769, 144 h", "units": {"GI50": "µM"}, "values": [{"smiles": "CN(C)/C=C/c1nc(-c2ccc(F)cc2)cc2c1C(=O)c1ccccc1C2=O", "GI50": 3.23}, {"smiles": "CN(C)/C=C/c1nc(-c2ccc(Cl)cc2)cc2c1C(=O)c1ccccc1C2=O", "GI50": 3.95}]}, {"tested_on": "not listed separately", "assay": "Antimicrobial activity against Mycobacterium avium subsp. avium ATCC 19698 expressing luciferase reporter gene assessed as growth inhibition after 6 days by luminometry", "assay_type": "functional", "conditions": "ATCC 19698, 144 h", "units": {"GI50": "µM"}, "values": [{"smiles": "CN(C)/C=C/c1nc(-c2ccc(F)cc2)cc2c1C(=O)c1ccccc1C2=O", "GI50": 3.65}, {"smiles": "CN(C)/C=C/c1nc(-c2ccc(Cl)cc2)cc2c1C(=O)c1ccccc1C2=O", "GI50": 3.88}]}, {"tested_on": "Mycobacterium tuberculosis", "assay": "Antimicrobial activity against Mycobacterium tuberculosis H37Rv ATCC 27294 expressing luciferase reporter gene infected in mouse J774 macrophages assessed as intracellular growth inhibition at 2 uM after 4 days by luminometry relative to untreated control", "assay_type": "functional", "conditions": "H37Rv ATCC 27294, J774, 96 h, read-out: GI", "outline": "as §1", "units": {"inhibition of growth at 2 µM": "%"}, "values": [{"smiles": "Cc1ccc(-c2cc3c4c(nccc4n2)-c2ccccc2C3=O)cc1", "inhibition of growth at 2 µM": 47.2}, {"smiles": "CN(C)/C=C/c1nc(-c2ccc(F)cc2)cc2c1C(=O)c1ccccc1C2=O", "inhibition of growth at 2 µM": 60.5}, {"smiles": "CN(C)/C=C/c1nc(-c2ccc(Cl)cc2)cc2c1C(=O)c1ccccc1C2=O", "inhibition of growth at 2 µM": 54.4}]}, {"tested_on": "Mycobacterium tuberculosis", "assay": "Antimicrobial activity against Mycobacterium tuberculosis H37Rv ATCC 27294 expressing luciferase reporter gene assessed as growth inhibition at 10 uM after 6 days by luminometry relative to control", "assay_type": "functional", "conditions": "H37Rv ATCC 27294, 144 h, read-out: GI", "outline": "as §2", "units": {"inhibition of growth at 10 µM": "%"}, "values": [{"smiles": "Cc1ccc(-c2cc3c4c(nccc4n2)-c2ccccc2C3=O)cc1", "inhibition of growth at 10 µM": 100}, {"smiles": "CN(C)/C=C/c1nc(-c2ccc(F)cc2)cc2c1C(=O)c1ccccc1C2=O", "inhibition of growth at 10 µM": 100}, {"smiles": "CN(C)/C=C/c1nc(-c2ccc(Cl)cc2)cc2c1C(=O)c1ccccc1C2=O", "inhibition of growth at 10 µM": 100}]}, {"tested_on": "Mycobacterium ulcerans", "assay": "Antimicrobial activity against Mycobacterium ulcerans 1615 expressing luciferase reporter gene assessed as growth inhibition after 6 days by luminometry", "assay_type": "functional", "conditions": "Mycobacterium ulcerans, 1615, 144 h", "outline": "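Luminescent M. ulcerans 1615 carrying pSMT1 luciferase plasmid, grown at 32 °C in 7H9 with 10% OADC and 0.2% glycerol. Serial dilutions from 10 mM DMSO stocks in 7H9 + 10% FCS; bacteria dosed at 50,000 RLU/ml, triplicate wells. After 6 days, light read over 10 s following 1% n-decanal in ethanol. GI50 taken at 50% growth reduction versus untreated culture.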", "units": {"GI50": "µM"}, "values": [{"smiles": "CN(C)/C=C/c1nc(-c2ccc(F)cc2)cc2c1C(=O)c1ccccc1C2=O", "GI50": 7.49}, {"smiles": "CN(C)/C=C/c1nc(-c2ccc(Cl)cc2)cc2c1C(=O)c1ccccc1C2=O", "GI50": 7.69}]}, {"tested_on": "not listed separately", "assay": "Therapeutic index, ratio of IC50 for human HepG2/C3A cells to GI50 for Mycobacterium tuberculosis H37Rv ATCC 27294", "assay_type": "cell-based", "conditions": "read-out: TI", "outline": "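TI is NI50/GI50. NI50 came from a neutral red uptake assay in C3A hepatocytes (40,000 cells/well, 24 h exposure at 37 °C, 3 h dye, OD 530 nm with 620 nm reference): the concentration reducing dye uptake by 50%. GI50 came from the 6-day luminescent H37Rv assay.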", "values": [{"smiles": "Cc1ccc(-c2cc3c4c(nccc4n2)-c2ccccc2C3=O)cc1", "selectivity ratio": 16.6}, {"smiles": "CN(C)/C=C/c1nc(-c2ccc(F)cc2)cc2c1C(=O)c1ccccc1C2=O", "selectivity ratio": 91}, {"smiles": "CN(C)/C=C/c1nc(-c2ccc(Cl)cc2)cc2c1C(=O)c1ccccc1C2=O", "selectivity ratio": 34.2}]}, {"tested_on": "not listed separately", "assay": "Cytotoxicity against human HepG2/C3A cells after 24 hrs by neutral red dye uptake assay", "assay_type": "cell-based", "conditions": "not given", "units": {"IC50": "µM"}, "values": [{"smiles": "Cc1ccc(-c2cc3c4c(nccc4n2)-c2ccccc2C3=O)cc1", "IC50": 7.14}, {"smiles": "CN(C)/C=C/c1nc(-c2ccc(F)cc2)cc2c1C(=O)c1ccccc1C2=O", "IC50": 37.3}, {"smiles": "CN(C)/C=C/c1nc(-c2ccc(Cl)cc2)cc2c1C(=O)c1ccccc1C2=O", "IC50": 18.8}]}, {"tested_on": "Mycobacterium tuberculosis", "assay": "Antimicrobial activity against Mycobacterium tuberculosis H37Rv ATCC 27294 expressing luciferase reporter gene assessed as growth inhibition after 6 days by luminometry", "assay_type": "functional", "conditions": "H37Rv ATCC 27294, 144 h", "outline": "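Luminescent H37Rv (pSMT1, V. harveyi luciferase) was declumped by filtration, adjusted to 50,000 RLU/ml in 7H9-10% FCS, and exposed to serial compound dilutions in triplicate for 6 days at 37 °C. Light was read for 10 s after adding 1% n-decanal. GI50 is the concentration giving 50% growth reduction versus untreated culture.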", "units": {"GI50": "µM"}, "values": [{"smiles": "Cc1ccc(-c2cc3c4c(nccc4n2)-c2ccccc2C3=O)cc1", "GI50": 0.43}, {"smiles": "CN(C)/C=C/c1nc(-c2ccc(F)cc2)cc2c1C(=O)c1ccccc1C2=O", "GI50": 0.41}, {"smiles": "CN(C)/C=C/c1nc(-c2ccc(Cl)cc2)cc2c1C(=O)c1ccccc1C2=O", "GI50": 0.55}]}, {"tested_on": "Mycobacterium tuberculosis", "assay": "Antimicrobial activity against Mycobacterium tuberculosis H37Rv ATCC 27294 expressing luciferase reporter gene infected in mouse J774 macrophages assessed as intracellular growth inhibition at 0.5 uM after 4 days by luminometry relative to untreated control", "assay_type": "functional", "conditions": "H37Rv ATCC 27294, J774, 96 h, read-out: GI", "outline": "as §1", "units": {"inhibition of growth at 0.5 µM": "%"}, "values": [{"smiles": "Cc1ccc(-c2cc3c4c(nccc4n2)-c2ccccc2C3=O)cc1", "inhibition of growth at 0.5 µM": 7}, {"smiles": "CN(C)/C=C/c1nc(-c2ccc(F)cc2)cc2c1C(=O)c1ccccc1C2=O", "inhibition of growth at 0.5 µM": 10.2}, {"smiles": "CN(C)/C=C/c1nc(-c2ccc(Cl)cc2)cc2c1C(=O)c1ccccc1C2=O", "inhibition of growth at 0.5 µM": 19.8}]}]}
